Measurements taken from paper PMC10230635 (Chinese Herbal Medicines, 2022).

Tests used:
α-Mannosidase (α-Man) [1] = biological target: T1, α-Mannosidase (α-Man) (Canavalia ensiformis, UniProt C0HJB3); assay: SPR interaction analysis between compounds and immobilised α-Man; type: binding, Canavalia ensiformis (Jack bean); details: for Kd: KD (equilibrium dissociation constant), kinetic analysis, SPR, 25 °C, 1:1 Langmuir binding model; for kon: read-out: ka (association rate constant); for koff: read-out: kd (dissociation rate constant)
T1 sequence (C0HJB3 1-562 limits assumed): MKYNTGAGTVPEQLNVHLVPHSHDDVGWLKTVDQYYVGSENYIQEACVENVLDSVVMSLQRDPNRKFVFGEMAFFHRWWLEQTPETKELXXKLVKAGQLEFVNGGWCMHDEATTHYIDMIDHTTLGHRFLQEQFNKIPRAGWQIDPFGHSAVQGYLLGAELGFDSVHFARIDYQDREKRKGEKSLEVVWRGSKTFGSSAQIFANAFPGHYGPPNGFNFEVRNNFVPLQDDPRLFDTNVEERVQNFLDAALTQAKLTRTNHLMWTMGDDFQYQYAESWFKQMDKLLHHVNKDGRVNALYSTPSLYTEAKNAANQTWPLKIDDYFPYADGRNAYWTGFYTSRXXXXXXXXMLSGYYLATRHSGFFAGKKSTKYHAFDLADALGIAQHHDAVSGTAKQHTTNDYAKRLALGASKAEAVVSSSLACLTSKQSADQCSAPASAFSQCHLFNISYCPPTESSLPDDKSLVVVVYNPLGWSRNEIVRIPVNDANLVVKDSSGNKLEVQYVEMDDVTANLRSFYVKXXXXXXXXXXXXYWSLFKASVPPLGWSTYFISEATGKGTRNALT
T1 sequence (C0HJB3 563-981 partner limits assumed): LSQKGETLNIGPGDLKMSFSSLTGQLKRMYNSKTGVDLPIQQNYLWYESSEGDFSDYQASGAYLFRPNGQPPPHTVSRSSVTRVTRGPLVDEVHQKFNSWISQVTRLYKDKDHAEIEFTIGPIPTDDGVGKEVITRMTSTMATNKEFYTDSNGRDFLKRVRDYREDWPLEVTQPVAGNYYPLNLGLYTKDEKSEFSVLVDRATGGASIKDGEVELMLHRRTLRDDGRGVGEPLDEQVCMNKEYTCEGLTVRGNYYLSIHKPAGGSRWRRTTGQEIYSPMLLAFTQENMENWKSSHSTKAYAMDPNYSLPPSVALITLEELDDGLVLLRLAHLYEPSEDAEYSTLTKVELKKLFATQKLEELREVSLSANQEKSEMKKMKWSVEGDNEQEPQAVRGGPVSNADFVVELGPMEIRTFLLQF
Procedure, shortened: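 The α-Man chip was referenced against an enzyme-free channel. Each test compound was run at six concentrations in a twofold series, injected in parallel at 25 μL/min and 25 °C, with 12 min association and 20 min dissociation. A 4.0–6.0% DMSO calibration curve was applied. Runs were done in triplicate. ka, kd and KD came from a global 1:1 Langmuir fit; equilibrium constants came from steady-state analysis.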

[2] = system: human hepatoma cancer cell line (HepG2); assay: cells; type: cell-based; details: HepG2, 72 h, read-out: IC50, anti-proliferative activity
[3] = system: human breast cancer cell line (MCF7); assay: cells; type: cell-based; details: MCF7, 72 h, read-out: IC50, anti-proliferative activity
[4] = system: human lung cancer cell line (HCC827); assay: cells; type: cell-based; details: HCC827, 72 h, read-out: IC50, anti-proliferative activity
[5] = system: mouse fibroblast cells (L929); assay: CCK-8 toxicity on normal cells, L929; type: cell-based; details: L929, under the condition of keeping 90% cell viability
α-Mannosidase (α-Man) [6] = biological target: T1, α-Mannosidase (α-Man); assay: SPR bioactivity assessment: binding ability; design: species or system Canavalia ensiformis (Jack bean); details: swainsonine standard solution, PBST running buffer
Procedure, shortened: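 Jack bean α-Man was amine-coupled onto the GLH chip binding channel after sulfo-NHS/EDC activation. Coupling was at 20 μg/mL in 10 mmol/L sodium acetate, pH 4, at 25 μL/min for 360 s, followed by ethanolamine blocking. A reference channel was activated and blocked without enzyme. A positive-control inhibitor standard was injected, with PBST (10 mmol/L Na3PO4, 150 mmol/L NaCl, 0.005% Tween 20, pH 7.4) as the blank. The response was followed during association.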

Row | Kd (α-Mannosidase (α-Man) [1]) | kon (α-Mannosidase (α-Man) [1]) | koff (α-Mannosidase (α-Man) [1]) | SMILES | IC50 [2] | IC50 [3] | IC50 [4] | safe dose [5] | response signal during association (α-Mannosidase (α-Man) [6])
1 | 347 µM | 12 M⁻¹ s⁻¹ | 0.00418 s⁻¹ | COc1cc(C=O)cc(OC)c1O [Compound 2, 3,5-Dimethoxy-4-hydroxy-benzaldehyde] |  |  |  |  | 
2 |  |  |  | O[C@H]1[C@H]2[C@H](O)CCCN2C[C@H]1O [swainsonine, Swainsonine] |  |  |  |  | 20 RU
3 | 1370 µM | 1.54 M⁻¹ s⁻¹ | 0.00211 s⁻¹ | O=Cc1ccc(O)cc1 [Compound 1, p-Hydroxybenzaldehyde] |  |  |  |  | 
4 |  |  |  | COc1cc2ncnc(Nc3ccc(F)c(Cl)c3)c2cc1OCCCN1CCOCC1 [Gefitinib, reference compound] |  |  |  | 40 µmol/L | 

Row | SMILES | Kd (α-Mannosidase (α-Man) [1]) | kon (α-Mannosidase (α-Man) [1]) | koff (α-Mannosidase (α-Man) [1]) | IC50 [2] | IC50 [3] | IC50 [4] | safe dose [5] | response signal during association (α-Mannosidase (α-Man) [6])
5 | O=c1c2ccccc2nc2n1CCC2 [Compound 3, Deoxyvasicinone] | 47.3 µM | 73.3 M⁻¹ s⁻¹ | 0.00347 s⁻¹ | 5.7 µM | 7.21 µM | 0.75 µM | 20 µmol/L | 
